Assay results collected from several papers.
Protocols differ between the studies behind these lines.
Sample: Caco-2

Structure (SMILES) | setting | endpoint | result
C=CCc1ccc(O)c(-c2cc(CC=C)ccc2O)c1 | 0.05 mg/mL, 4 h, pH 7.4 | Papp A→B | 9 ×10⁻⁶ cm/s
COC(=O)N[C@H](C(=O)NN(CCC[C@@]1(Cc2ccccc2)C(=O)N([C@H]2c3ccccc3C[C@H]2O)C[C@H]1O)Cc1ccc(Br)cc1)C(C)(C)C | 10 µM, 1 h, pH 7.4 | Papp A→B | > 20 ×10⁻⁶ cm/s
COc1cc2c(c(OC)c1OC)-c1ccc(OC)c(=O)cc1[C@@H](NC(C)=O)CC2 |  | Papp B→A | 4.9 ×10⁻⁶ cm/s
C=C(CCC=C(C)C)[C@H]1CC[C@]2(C)[C@@H]1[C@H](O)C[C@@H]1[C@@]3(C)C[C@@H](O)[C@H](O[C@@H]4O[C@H](CO)[C@@H](O)[C@H](O)[C@H]4O[C@@H]4O[C@H](CO)[C@@H](O)[C@H](O)[C@H]4O)C(C)(C)[C@@H]3CC[C@]12C | 1 mg/mL, pH 7.4 | Papp | 3.56 ×10⁻⁶ cm/s
C/N=c1\nc(-c2ccccc2)n(-c2ccccc2)s1 | 20 µM, 95 min | Papp B→A | 37.4 ×10⁻⁶ cm/s
CC[C@@]1(O)C(=O)OCc2c1cc1n(c2=O)Cc2cc3ccccc3nc2-1 | 105 min | Papp B→A | ~3.5 ×10⁻⁶ cm/s
C[C@H]1O[C@@H](O[C@H]2[C@@H](O)C[C@H](O[C@H]3[C@@H](O)C[C@H](O[C@H]4CC[C@@]5(C)[C@H](CC[C@@H]6[C@@H]5C[C@@H](O)[C@]5(C)[C@@H](C7=CC(=O)OC7)CC[C@]65O)C4)O[C@@H]3C)O[C@@H]2C)C[C@H](O)[C@@H]1O | 10 µM, 1 h, pH 7.4 | Papp B→A | 22.8 ×10⁻⁶ cm/s
C[C@]12C[C@@H](O)[C@H]3[C@@H](CC[C@]4(O)C[C@@H](O)C[C@@H](O)[C@]34CO)[C@@]1(O)CC[C@@H]2c1cn(Cc2ccccc2)nn1 | 40 min, pH 6.5 | Papp B→A | 0.14 ×10⁻⁶ cm/s
O=C(CCCN1CCC2(CC1)C(=O)NCN2c1ccccc1)N(CC1CCCCC1)c1ccccc1 |  | Papp A→B | 2.83 ×10⁻⁶ cm/s
CC(C)NCC(O)COc1cccc2ccccc12 (stereo not shown) | 1 h, pH 7.4 | Papp A→B | 21.8 ×10⁻⁶ cm/s
COc1ccc2c(c1)[C@]13CCCC[C@@H]1[C@H](C2)N(C)CC3 | 10 µM, pH 6.5 | Papp B→A | 69.6 ×10⁻⁶ cm/s
N=c1c2c(-c3ccccc3)c(-c3ccccc3)n(Cc3ccccc3)c2ncn1[C@H]1CC[C@H](O)CC1 | 3 µM, 2 h, pH 7.4 | Papp B→A | 2 ×10⁻⁶ cm/s
NC[C@H]1O[C@@H](O[C@@H]([C@H](NCCCC(=O)NCc2ccc(N3CCC(Oc4ccc(OC(F)(F)F)cc4)CC3)cc2)C(N)=O)[C@H]2O[C@@H](n3ccc(=O)[nH]c3=O)C(O)C2O)[C@H](O)[C@@H]1O (stereo partly shown) |  | Papp | < 1 ×10⁻⁶ cm/s
